Results pooled from the literature.
Compare with care: the assays were run in different laboratories.
MMP8: Neutrophil collagenase (MMP8, Homo sapiens, UniProt P22894)
AR: Androgen receptor (AR, Homo sapiens, UniProt P10275)
PDE2A: cGMP-dependent 3',5'-cyclic phosphodiesterase (PDE2A, Homo sapiens, UniProt O00408)

SMILES | target | test | conditions | inhibition
c1ccc(C(NCCNC(c2ccccc2)c2ccccc2)c2ccccc2)cc1 | Carbonic anhydrase 2 (CA2, Homo sapiens, UniProt P00918) | enzyme activity, inhibitor | 10 µM | -7%
C#Cc1n[nH]c2c(-c3cn([C@@H](C)c4ccccn4)c(=O)[nH]c3=O)cc(F)cc12 | cAMP-dependent protein kinase catalytic subunit alpha (PRKACA, Homo sapiens, UniProt P17612) | enzyme activity, inhibitor | 0.1 µM | 5.1%
O=C(O)Cc1ccccc1Nc1c(Cl)cccc1Cl | Histone acetyltransferase p300 (EP300, Homo sapiens, UniProt Q09472) | enzyme activity, inhibitor, mobility shift | 1.25 mM | > 50%
CCOC(=O)c1ccc(OC(=O)CCCCCNC(=N)N)cc1 | MMP8 | enzyme activity, inhibitor | 10 µM | 7%
COc1ccc(S(=O)(=O)N2CCCCC2)cc1C | AR | ligand displacement, radioligand | 10 µM | < 30%
COc1ccc(S(=O)(=O)N(CC(=O)NO)CC(C)C)cc1 | MMP8 | enzyme activity, inhibitor | 10 nM | 5%
O=C(Nc1cccnn1)N1CCN([C@@H]2CCOc3cc(C(F)(F)F)ccc32)CC1 | 5-hydroxytryptamine receptor 1D (Htr1d, Rattus norvegicus, UniProt P28565) | cell-free assay | 20 µM | 4%
CCN(CC)CCCC[C@H](NC(=O)[C@H](CC(C)C)NC(=O)[C@H](C)NC(=O)[C@H](Cc1ccccc1)NC(=O)c1ccc(C(C)(C)C)cc1)C(=O)N[C@@H](CO)C(=O)OC | Delta-type opioid receptor (OPRD1, Homo sapiens, UniProt P41143) | ligand displacement, radioligand | 10 µM | 29%
CC(C)=CCC[C@]1(C)C=Cc2c(O)c3c(c(CC=C(C)C)c2O1)O[C@]12C(=C[C@@H]4C[C@H]1C(C)(C)O[C@@]2(C/C=C(/C)C(=O)O)C4=O)C3=O | N-lysine methyltransferase KMT5A (KMT5A, Homo sapiens, UniProt Q9NQR1) | cell-free assay | 10 µM | 18%
Cc1ncc(C)n2nc(/C=C/c3nc(N4CCCC4)cc(N4CCOCC4)n3)nc12 | PDE2A | enzyme activity, inhibitor | 10 µM | 38%
Cn1cc(-c2cccc(N3CCc4c(sc5c4CC(C)(C)C5)C3=O)c2CO)cc(Nc2ccncn2)c1=O | Dual specificity mitogen-activated protein kinase kinase 6 (MAP2K6, Homo sapiens, UniProt P52564) | enzyme activity, inhibitor | 1 µM | 11%
CN(C)C(=O)COC(=O)Cc1ccc(OC(=O)c2ccc(NC(=N)N)cc2)cc1 | MMP8 | enzyme activity, inhibitor | 10 µM | 33%
Cn1cc(-c2cc(F)cc(N3CCn4c(cc5c4CCCC5)C3=O)c2CO)cc(Nc2ccc(N3CCN(C4COC4)CC3)cn2)c1=O | G protein-coupled receptor kinase 3 (GRK3, Homo sapiens, UniProt P35626) | enzyme activity, inhibitor | 0.1 µM | 0%
Clc1ccc2c(C3CCN(CCc4c[nH]c5ccccc45)CC3)c[nH]c2c1 | AR | ligand displacement, radioligand | 10 µM | 25%
CN(CCN1CCC(OC(=O)Nc2ccccc2-c2ccccc2)CC1)C(=O)c1ccc(CN2CCC(C(N)=O)CC2)cc1 | PDE2A | enzyme activity, inhibitor | 1 µM | 1%
